The source of these data is ChEMBL document CHEMBL1914335, “Identification of a potent and selective σ₁ receptor agonist potentiating NGF-induced neurite outgrowth in PC12 cells” (Bioorg Med Chem, 2011).

pKi: −log10 of the molar value. Activity calls are given as the source filed them. The calls are words filed in the database; no cut-off is given here.

Series [1] deals with Sigma non-opioid intracellular receptor 1 (Rattus norvegicus) (UniProt Q9R0C9). Kind of series: Agonist activity at sigma1 receptor in rat PC12 cells assessed as cells with increase in NGF-induced neurite outgrowth at 2.5 uM after 5 days by phase contrast microscopy. Particulars: PC-12. In kind it is functional, cell-based. The procedure, abridged:
(§1)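 PC12 cells grown at 37 °C, 5% CO2 in RPMI with 5% FBS and 10% horse serum. Replated at 0.25 × 10^4 cells/cm2 on poly-D-lysine glass coverslips. After 24 h, switched to 0.5% HS medium with NGF 2.5 ng/mL ± drug, BD-1063 at 5 µM final where used. After 5 days, fixed in 4% PFA. Cells with ≥1 neurite at least one cell-body diameter long were scored blind by two examiners; ≥3 independent experiments.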

Series [2] has the same target. In words: Agonist activity at sigma1 receptor in rat PC12 cells assessed as cells with increase in NGF-induced neurite outgrowth at 0.01 uM after 5 days by phase contrast microscopy. The conditions noted are these: PC-12. In kind it is functional, cell-based. The gist of the method:
as §1

The target is the same in series [3]. Kind of series: Agonist activity at sigma1 receptor in rat PC12 cells assessed as increase of NGF-induced neurite length at 2.5 uM after 5 days by phase contrast microscopy. It is filed as functional, cell-based. The conditions noted are these: PC-12. The gist of the method: (§2)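 Culture conditions match the neurite-outgrowth note: PC12 cells on poly-D-lysine coverslips with NGF 2.5 ng/mL ± drug for 5 days, BD-1063 at 5 µM final where used. Cells were then fixed in 4% PFA and imaged by phase contrast, six fields per coverslip. Neurite length was traced from cell body to tip, measured blind by two examiners; ≥3 independent experiments; mean ± SEM.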

The species named for the next series is Cavia porcellus. In words: Selectivity ratio of Ki for sigma2 receptor in guinea pig brain membrane to Ki for sigma1 receptor in guinea pig brain membrane. In kind it is cell membranes. The gist of the method:
(§3)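 For σ2, membranes (360 µg protein) incubated at rt for 120 min with 3 nM [3H]DTG plus 0.4 µM (+)-SKF10,047, with nine test concentrations in 50 mM Tris-HCl pH 8.0; nonspecific binding with 5 µM DTG. For σ1, 3 nM [3H]-(+)-pentazocine, 150 min at 37 °C, pH 7.4, haloperidol 10 µM. Both read by filtration and scintillation counting; Ki values derived.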

The target in series [4] is Kappa-type opioid receptor (Cavia porcellus, UniProt P41144). Kind of series: Displacement of [3H]-U69593 from kappa opioid receptor in guinea pig brain membrane after 150 mins by liquid scintillation counting. In kind it is cell membranes. The procedure, abridged: (§4)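 Guinea pig brain membranes (about 75 µg protein) incubated with 1 nM [3H]-U69,593 in 50 mM Tris, 8 mM MgCl2, pH 7.4, 150 min at 37 °C. Nonspecific binding with 10 µM unlabeled U69,593. Filtration, then solid scintillator counting in triplicate. Residual binding taken at 1 µM; otherwise IC50 from ≥6 concentrations, Ki by Cheng-Prusoff (Kd 0.69 nM).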
(Displacement assays read how much labelled ligand stays bound in the presence of the test substance.)

Series [5] addresses Sigma non-opioid intracellular receptor 1 (Cavia porcellus, UniProt Q60492). Kind of series: Displacement of [3H]-(+)-pentazocine from sigma1 receptor in guinea pig brain membrane after 150 mins by liquid scintillation counting. In kind it is cell membranes. The gist of the method:
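Membranes (500 µg protein) incubated with 3 nM [3H]-(+)-pentazocine and nine test concentrations in 50 mM Tris-HCl pH 7.4, 150 min at 37 °C. Nonspecific binding defined by 10 µM haloperidol. Samples filtered on PEI-presoaked GF/B filters and counted by liquid scintillation; Ki calculated from these curves.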

Series [6] can be described thus: Displacement of [3H]-DTG from sigma2 receptor in guinea pig brain membrane after 120 mins by liquid scintillation counting. It is filed as cell membranes, Cavia porcellus. The gist of the method: as §3
The next series is filed under the species Sus scrofa. Kind of series: Displacement of [3H]-(+)-MK-801 from NMDA receptor PCP binding site in pig brain cortex assessed as residual binding at 10 uM after 150 mins by scintillation counting. The gist of the method:
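Pig brain cortex membranes (about 100 µg protein) incubated with 2 nM [3H]-(+)-MK-801 in 5 mM Tris-acetate/1 mM EDTA pH 7.5, 150 min at rt. Nonspecific binding with 10 µM (+)-MK-801. Filtration, then solid scintillator counting. Residual binding measured at 10 µM test compound.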

In another series the target is Mu-type opioid receptor (Cavia porcellus, UniProt P97266). In words: Displacement of [3H]-DAMGO from mu opioid receptor in guinea pig brain membrane after 150 mins by liquid scintillation counting. It is filed as cell membranes. The gist of the method:
(§5)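 Guinea pig brain membranes (about 75 µg protein) incubated with 1 nM [3H]-DAMGO in 50 mM Tris, 8 mM MgCl2, 400 µM PMSF, pH 7.4, 150 min at 37 °C. Nonspecific binding with 10 µM naloxone. Filtration, then solid scintillator counting in triplicate. Residual binding taken at 1 µM test compound; otherwise IC50 from ≥6 concentrations, Ki by Cheng-Prusoff (Kd 0.57 nM).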

For series [7], the target named is Sigma non-opioid intracellular receptor 1 (Rattus norvegicus) (UniProt Q9R0C9). In words: Agonist activity at sigma1 receptor in rat PC12 cells assessed as decrease in NGF-induced neurite elongation at 0.25 uM after 5 days by phase contrast microscopy in presence of 5 uM sigma1 receptor antagonist BD-1064 relative to compound alone. It is filed as functional, cell-based. On the set-up: scale not given: the % may be the effect or the level left. Particulars: PC-12, in the assay text read “BD-1063” for “BD-1064”. The procedure, abridged: as §2

Series [8] concerns the target Mu-type opioid receptor (Cavia porcellus) (UniProt P97266). In words: Displacement of [3H]-DAMGO from mu opioid receptor in guinea pig brain membrane assessed as residual binding at 1 uM after 150 mins by liquid scintillation counting. In kind it is cell membranes. The gist of the method:
as §5

The test system of series [9] is HaCaT. Kind of series: Cytotoxicity against human HaCaT cells at 1x10'-8 to 1x10'-5 M after 48 hrs by MTT assay. It is filed as cell-based. The procedure, abridged: (§6)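 HaCaT cells plated at 5000/well. After 24 h, exposed to 1 × 10^-8 to 1 × 10^-5 for 48 or 72 h at 37 °C, 5% CO2, in medium with 5% FBS or serum-free (N = 6 each). Viability was read as optical density in an MTT-based assay.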
(In general: Formazan colour is commonly taken as a measure of viable cells.)

Series [10] addresses Kappa-type opioid receptor (Cavia porcellus) (UniProt P41144). Kind of series: Displacement of [3H]-U69593 from kappa opioid receptor in guinea pig brain membrane assessed as residual binding at 1 uM after 150 mins by liquid scintillation counting. In kind it is cell membranes. The gist of the method:
as §4

For the next series, the system named is PC-12. In words: Cytotoxicity against rat PC12 cells. In kind it is cell-based.
The target in series [11] is Sigma non-opioid intracellular receptor 1 (Rattus norvegicus) (UniProt Q9R0C9). In words: Agonist activity at sigma1 receptor in rat PC12 cells assessed as cells with increase in NGF-induced neurite outgrowth at 0.25 uM after 5 days by phase contrast microscopy in presence of 5 uM sigma1 receptor antagonist BD-1063. It is filed as functional, cell-based. Particulars: PC-12. The procedure, abridged: as §1

The target is the same in series [12]. Kind of series: Agonist activity at sigma1 receptor in rat PC12 cells assessed as increase of NGF-induced neurite elongation at 0.25 uM after 5 days by phase contrast microscopy. It is filed as functional, cell-based. The conditions noted are these: PC-12. The gist of the method: as §2
Series [13] has as its system HaCaT. In words: Cytotoxicity against human HaCaT cells at 1x10'-8 to 1x10'-5 M after 72 hrs by MTT assay. In kind it is cell-based. The gist of the method: as §6
Series [14] has as its target Sigma non-opioid intracellular receptor 1 (Rattus norvegicus) (UniProt Q9R0C9). In words: Agonist activity at sigma1 receptor in rat PC12 cells assessed as increase of NGF-induced neurite elongation at 0.05 uM after 5 days by phase contrast microscopy. It is filed as functional, cell-based. The conditions noted are these: PC-12. The procedure, abridged:
as §2

The target is the same in series [15]. In words: Agonist activity at sigma1 receptor in rat PC12 cells assessed as cells with increase in NGF-induced neurite outgrowth at 0.05 to 2.5 uM after 5 days by phase contrast microscopy. The conditions noted are these: PC-12.
The target is the same in series [16]. In words: Agonist activity at sigma1 receptor in rat PC12 cells assessed as cells with increase in NGF-induced neurite outgrowth at 0.25 uM after 5 days by phase contrast microscopy. It is filed as functional, cell-based. The conditions noted are these: PC-12. The procedure, abridged: as §1
Series [17] shares this target. In words: Agonist activity at sigma1 receptor in rat PC12 cells assessed as cells with increase in NGF-induced neurite outgrowth at 0.05 uM after 5 days by phase contrast microscopy. In kind it is functional, cell-based. The conditions noted are these: PC-12. The procedure, abridged:
as §1

Chain of Mu-type opioid receptor (Cavia porcellus) (P97266 whole entry): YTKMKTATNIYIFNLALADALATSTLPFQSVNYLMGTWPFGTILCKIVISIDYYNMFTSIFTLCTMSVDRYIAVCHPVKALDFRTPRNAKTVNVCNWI
Chain of Mu-type opioid receptor (P97266 whole entry): as above
Chain of Kappa-type opioid receptor (P41144 whole entry): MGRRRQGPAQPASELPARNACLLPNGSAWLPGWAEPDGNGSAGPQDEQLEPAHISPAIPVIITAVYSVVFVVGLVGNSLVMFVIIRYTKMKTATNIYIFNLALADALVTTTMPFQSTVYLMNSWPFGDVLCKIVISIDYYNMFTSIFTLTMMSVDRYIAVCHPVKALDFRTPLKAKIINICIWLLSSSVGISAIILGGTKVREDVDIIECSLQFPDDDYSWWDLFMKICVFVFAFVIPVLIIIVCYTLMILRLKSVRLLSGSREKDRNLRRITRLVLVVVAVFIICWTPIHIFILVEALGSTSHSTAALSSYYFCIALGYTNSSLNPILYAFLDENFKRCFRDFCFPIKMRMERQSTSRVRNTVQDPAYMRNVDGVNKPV
Chain of Kappa-type opioid receptor (Cavia porcellus) (P41144 whole entry): as above
Chain of Sigma non-opioid intracellular receptor 1 (Rattus norvegicus) (Q9R0C9 whole entry): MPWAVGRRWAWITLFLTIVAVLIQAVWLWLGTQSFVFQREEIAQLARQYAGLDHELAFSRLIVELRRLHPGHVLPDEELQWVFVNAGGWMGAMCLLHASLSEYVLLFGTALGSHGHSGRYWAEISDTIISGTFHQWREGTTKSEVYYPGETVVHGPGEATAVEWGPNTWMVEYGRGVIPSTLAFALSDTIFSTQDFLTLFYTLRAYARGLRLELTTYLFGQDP
Chain of Sigma non-opioid intracellular receptor 1 (Q60492 whole entry): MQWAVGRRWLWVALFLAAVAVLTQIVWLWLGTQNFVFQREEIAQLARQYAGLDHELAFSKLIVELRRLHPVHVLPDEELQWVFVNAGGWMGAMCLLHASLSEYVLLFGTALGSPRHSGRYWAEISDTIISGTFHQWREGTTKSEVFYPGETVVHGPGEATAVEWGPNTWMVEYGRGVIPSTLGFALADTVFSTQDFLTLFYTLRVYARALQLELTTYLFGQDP

Regarding `O=C(OCCN1CCOCC1)C1(c2ccccc2)CCCCC1`, the outcome in series [1], in [2] and in series [3] was inactive.

What is called pKi is the Ki on a negative log10 scale, so that one unit is a factor of ten. For the compound `C/C(=C\CN1CCC(Cc2ccccc2)CC1)c1ccccc1`, the Ratio Ki in the series listed under Cavia porcellus turned out to be 5.1. In addition, the pKi in [4] is 6.72; in series [5], 8.97; in [6], 8.26; at Mu-type opioid receptor, 6.82. The Activity in the series filed under Sus scrofa is 0%.

Turning to `CC(CCN1CCCCC1)c1ccc(-c2ccccc2)cc1.Cl` (racemic), the Activity in [2] is 23.4%; in series [7], 31%; in series [8], 0%; in the series on HaCaT [9] it was “Non-toxic”; in [10] it was 36%; with PC-12 it was “Non-toxic”. Further, the Activity in [11] was 18.6%; in the series filed under Sus scrofa, 25%; in [12], 131 µm; in the series on HaCaT [13], “Non-toxic”. For the same compound, in the series listed under Cavia porcellus, the Ratio Ki turned out to be 147. Further, the pKi in [5] was 9.15; in [6], 6.99.

For `C/C(=C\CN1CCCCC1)c1ccc(-c2ccccc2)cc1`, the result in [1], in series [3], in series [14], in series [15], in [12] and in series [16] was inactive. Besides, the result in series [17] was inactive. Also, in the series filed under Cavia porcellus, the Ratio Ki turned out to be 129. Besides, the Activity worked out at 0% in series [8], 6% in series [10] and 32% in the series filed under Sus scrofa. Further, the values for the pKi in [5] and in [6] were 9.07 and 6.95, respectively.

Consider `COc1cccc(/C(C)=C/CN(C)Cc2ccccc2)c1`, for which the Ratio Ki in the series listed under Cavia porcellus was determined as 16.3. Besides, the pKi in [4] is 6.52; in series [5] it was 8.00; in series [6], 6.79. In addition, the Activity in [8] turned out to be 49%; in the series filed under Sus scrofa, 8%.

For `COc1ccc(/C(C)=C/CN(C)Cc2ccccc2)cc1`, in the series listed under Cavia porcellus, the Ratio Ki is 29.5. Further, the pKi in series [4] is 6.71; in series [5], 8.28; in series [6] it was 6.81; on Mu-type opioid receptor, 7.04. Also, the Activity in the series filed under Sus scrofa came out at 27%.

On to `COc1ccc(/C(C)=C/CN2CCC(Cc3ccccc3)CC2)cc1`, for which the Ratio Ki in the series listed under Cavia porcellus worked out at 1.7. Moreover, the pKi is 6.80 in [4], 8.38 in series [5], 8.15 in series [6] and 6.83 at Mu-type opioid receptor. Moreover, in the series listed under Sus scrofa, the Activity was found to be 0%.

`COc1ccc(/C(C)=C/CN2CCCCC2)cc1`: the Ratio Ki in the series filed under Cavia porcellus is 10.6. Further, the Activity in [8] was 36%; in [10] it was 14%; in the series filed under Sus scrofa it was 0%. Also, the pKi in series [5] is 7.85; in [6], 6.83.

Take `C/C(=C\CN(C)Cc1ccccc1)c1ccccc1`: the Ratio Ki in the series listed under Cavia porcellus came to 0.7. The pKi in series [4] is 6.36; in series [5], 7.04; in series [6] it was 7.21; at Mu-type opioid receptor it was 6.92. Besides, the Activity in the series filed under Sus scrofa amounted to 67%.

`COc1cccc(/C(C)=C/CN2CCC(Cc3ccccc3)CC2)c1`: the Ratio Ki in the series filed under Cavia porcellus was 0.8. The pKi in [4] is 6.67; in [5], 8.11; in series [6], 8.24. Besides, the Activity (in [8]; in the series filed under Sus scrofa) was 36% throughout.
